Common to all, as to type: functional
Assay [1] relates to Rattus norvegicus. Kind of assay: Percent inhibition value on the Sephadex-induced lung eosinophilia model at an intraperitoneal (ip) dose of 3 mg/kg. The essentials:
(§1)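 Male Wistar rats, five per group; Sephadex G-200 (0.5 mg/mL in sterile saline, swollen by boiling 5 h), 1 mL injected via tail vein on days 0, 3 and 5; drug or vehicle given ip 10 min before each Sephadex injection. Day 7: lavage with heparinized PBS (37 °C), repeated, pooled; cells counted microscopically. Inhibition (%) from group-mean eosinophil/total-cell ratio versus vehicle.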

The test system of assay [2] is Rattus norvegicus. Kind of assay: Percent inhibition value on the Sephadex-induced lung eosinophilia model at an intraperitoneal (ip) dose of 30 mg/kg. The gist of the method:
as §1

Assay [3] deals with Rattus norvegicus. Kind of assay: Percent inhibition value on the Sephadex-induced lung eosinophilia model at an intraperitoneal (ip) dose of 0.1 mg/kg. The gist of the method:
as §1

Our source for the inhibition in vivo values is ChEMBL document CHEMBL1131605, “Synthesis and pharmacological activity of triazolo[1,5-a]triazine derivatives inhibiting eosinophilia” (1998).

SMILES strings stand for the structures.

The term inhibition in vivo denotes the relative decrease from the control value, in per cent. For the compound `C/N=C(\S)n1nc(-c2ccco2)nc1N`, the inhibition in vivo at 3 mg/kg in the assay on Rattus norvegicus [1] was 18%. As for `Cn1cnc2nc(-c3ccc(Cl)cc3Cl)nn2c1=S`, in the assay with Rattus norvegicus [1], the inhibition in vivo at 3 mg/kg turned out to be 90%. With `Cn1cnc2ccccc2c1=S`, the inhibition in vivo at 30 mg/kg in the assay on Rattus norvegicus [2] was 22%. For the compound `CCCCn1cnc2ncnn2c1=S`, the inhibition in vivo at 30 mg/kg with Rattus norvegicus [2] is 23%. Regarding `C/N=C(\S)n1nc(/C=C/c2ccc(Cl)cc2)nc1N`, the inhibition in vivo at 3 mg/kg with Rattus norvegicus [1] was found to be 25%. For `Cn1c(-c2ccccc2)nc2ncnn2c1=S`, the inhibition in vivo at 30 mg/kg in the assay on Rattus norvegicus [2] amounted to 29%. As to `CCOc1ncnc2ncnn12`, in the assay on Rattus norvegicus [2], the inhibition in vivo at 30 mg/kg turned out to be 6%. With `C/N=C(\S)n1nc(-c2ccc(-c3ccccc3)cc2)nc1N`, in the assay with Rattus norvegicus [1], the inhibition in vivo at 3 mg/kg stood at 58%.

For the compound `C/N=C(\S)n1nc(-c2ccc(Cl)c3ccccc23)nc1N`, the inhibition in vivo at 3 mg/kg in the assay with Rattus norvegicus [1] was found to be 14%. On the same count and under the same terms, for `Cn1cnc2nc(-c3ccc(F)cc3)nn2c1=S` the value was 38%. For `Cn1cnc2ncnc-2c1S`, in the assay on Rattus norvegicus [2], the inhibition in vivo at 30 mg/kg was found to be 9%. Regarding `CCCn1cnc2ncnn2c1=S`, in the assay with Rattus norvegicus [2], the inhibition in vivo at 30 mg/kg came to 49%. As for `CSc1nc(N)nc2ncnn12`, the inhibition in vivo at 30 mg/kg with Rattus norvegicus [2] was -29%.

With `Cn1cnc2nc(-c3ccc(Br)cc3)nn2c1=S`, the inhibition in vivo at 3 mg/kg with Rattus norvegicus [1] worked out at 84%. For `Cc1nc2nc(-c3ccc(Cl)cc3)nn2c(=S)n1C`, the inhibition in vivo at 3 mg/kg in the assay with Rattus norvegicus [1] amounted to 60%.

As for `CCOC(=O)C(=O)Nc1nc2ncn(C)c(=S)n2n1`, the inhibition in vivo at 30 mg/kg in the assay with Rattus norvegicus [2] is -2%. As to `C/N=C(\S)n1nc(-c2ccc(Cl)cn2)nc1N`, the inhibition in vivo at 3 mg/kg with Rattus norvegicus [1] was -2%.

In the case of `C/N=C(\S)n1nc(-c2cccs2)nc1N`, in the assay with Rattus norvegicus [1], the inhibition in vivo at 3 mg/kg was -7%. The same measure, in the same setting: to `C/N=C(\S)n1nc(-c2ccc(Cl)cc2)nc1N` belongs 88%. The same measure, in the same setting: to `C/N=C(\S)n1nc(Oc2ccccc2)nc1N` belongs -5%. Turning to `Cn1cnc2nc(-c3ccc(C#N)cc3)nn2c1=S`, the inhibition in vivo at 30 mg/kg in the assay with Rattus norvegicus [2] came out at 79%. As to `Cn1cnc2ncnn2c1=S`, the inhibition in vivo at 30 mg/kg in the assay with Rattus norvegicus [2] was determined as 69%.

Regarding `CNC(=S)n1nc(SC)nc1N`, the inhibition in vivo at 30 mg/kg in the assay with Rattus norvegicus [2] was 54%.

As to `Cn1cnc2nc(-c3ccc(Cl)c(Cl)c3)nn2c1=S`, the inhibition in vivo at 3 mg/kg in the assay on Rattus norvegicus [1] came out at 89%. In the case of `C/N=C(\S)n1nc(C#Cc2ccccc2)nc1N`, in the assay with Rattus norvegicus [1], the inhibition in vivo at 3 mg/kg came to 0%.

Turning to `C/N=C(\S)n1nc(Cc2ccccc2)nc1N`, the inhibition in vivo at 3 mg/kg with Rattus norvegicus [1] is -24%.

For the compound `Cn1cnc2ncnn2c1=O`, the inhibition in vivo at 30 mg/kg with Rattus norvegicus [2] came out at 17%. With `Cc1nc2ncnn2c(=S)n1C`, in the assay with Rattus norvegicus [2], the inhibition in vivo at 30 mg/kg came to 18%.

On to `CSc1nc(N)n2ncnc2n1`, for which the inhibition in vivo at 30 mg/kg in the assay on Rattus norvegicus [2] was -7%.

For `Cn1c(-c2ccccc2)nc2nc(-c3ccc(Cl)cc3)nn2c1=S`, the inhibition in vivo at 3 mg/kg in the assay on Rattus norvegicus [1] stood at 5%. On to `c1nc2nc(NC3CCCCC3)nc(NC3CCCCC3)n2n1`, for which the inhibition in vivo at 30 mg/kg with Rattus norvegicus [2] was found to be 1%. Still for that read-out and setting: for `CNc1nc(NC)n2ncnc2n1` the value was 38%. Regarding `Cn1cnc2nc(-c3ccc(Cl)cc3)nn2c1=S`, in the assay on Rattus norvegicus [2], the inhibition in vivo at 30 mg/kg was 92%. Besides, the inhibition in vivo at 3 mg/kg with Rattus norvegicus [1] was found to be 90%. As for `C/N=C(\S)n1nc(-c2ccc(Cl)nc2)nc1N`, the inhibition in vivo at 3 mg/kg with Rattus norvegicus [1] is -9%. As to `Cn1cnc2nc(-c3ccccc3)nn2c1=S`, in the assay on Rattus norvegicus [2], the inhibition in vivo at 30 mg/kg was -1%. Same read-out and setting: to `Cn1cnc2nncc-2c1S` belongs -13%. Turning to `CNC(=S)n1nc(/N=C/c2ccccc2)nc1N`, in the assay with Rattus norvegicus [1], the inhibition in vivo at 3 mg/kg came to 37%. `Cn1cnc2nc(-c3ccc(C(F)(F)F)cc3)nn2c1=S`: the inhibition in vivo at 3 mg/kg with Rattus norvegicus [1] amounted to 87%.

In the case of `C[C@@H]1C[C@H]2[C@@H]3CCC4=CC(=O)C=C[C@]4(C)[C@@]3(F)[C@@H](O)C[C@]2(C)[C@@]1(O)C(=O)CO` [DEXAMETHASONE], in the assay on Rattus norvegicus [3], the inhibition in vivo at 0.1 mg/kg was 95%.
